Consider nine molecules from ChEMBL document CHEMBL5120972, “Small-Molecule Inhibitors of the MLL1 CXXC Domain, an Epigenetic Reader of DNA Methylation” (ACS Med Chem Lett, 2022).

Experiment [1] concerns the target T1, Lysine-specific demethylase 2B (Homo sapiens, UniProt Q8NHM5).
T1 sequence (Q8NHM5 whole entry): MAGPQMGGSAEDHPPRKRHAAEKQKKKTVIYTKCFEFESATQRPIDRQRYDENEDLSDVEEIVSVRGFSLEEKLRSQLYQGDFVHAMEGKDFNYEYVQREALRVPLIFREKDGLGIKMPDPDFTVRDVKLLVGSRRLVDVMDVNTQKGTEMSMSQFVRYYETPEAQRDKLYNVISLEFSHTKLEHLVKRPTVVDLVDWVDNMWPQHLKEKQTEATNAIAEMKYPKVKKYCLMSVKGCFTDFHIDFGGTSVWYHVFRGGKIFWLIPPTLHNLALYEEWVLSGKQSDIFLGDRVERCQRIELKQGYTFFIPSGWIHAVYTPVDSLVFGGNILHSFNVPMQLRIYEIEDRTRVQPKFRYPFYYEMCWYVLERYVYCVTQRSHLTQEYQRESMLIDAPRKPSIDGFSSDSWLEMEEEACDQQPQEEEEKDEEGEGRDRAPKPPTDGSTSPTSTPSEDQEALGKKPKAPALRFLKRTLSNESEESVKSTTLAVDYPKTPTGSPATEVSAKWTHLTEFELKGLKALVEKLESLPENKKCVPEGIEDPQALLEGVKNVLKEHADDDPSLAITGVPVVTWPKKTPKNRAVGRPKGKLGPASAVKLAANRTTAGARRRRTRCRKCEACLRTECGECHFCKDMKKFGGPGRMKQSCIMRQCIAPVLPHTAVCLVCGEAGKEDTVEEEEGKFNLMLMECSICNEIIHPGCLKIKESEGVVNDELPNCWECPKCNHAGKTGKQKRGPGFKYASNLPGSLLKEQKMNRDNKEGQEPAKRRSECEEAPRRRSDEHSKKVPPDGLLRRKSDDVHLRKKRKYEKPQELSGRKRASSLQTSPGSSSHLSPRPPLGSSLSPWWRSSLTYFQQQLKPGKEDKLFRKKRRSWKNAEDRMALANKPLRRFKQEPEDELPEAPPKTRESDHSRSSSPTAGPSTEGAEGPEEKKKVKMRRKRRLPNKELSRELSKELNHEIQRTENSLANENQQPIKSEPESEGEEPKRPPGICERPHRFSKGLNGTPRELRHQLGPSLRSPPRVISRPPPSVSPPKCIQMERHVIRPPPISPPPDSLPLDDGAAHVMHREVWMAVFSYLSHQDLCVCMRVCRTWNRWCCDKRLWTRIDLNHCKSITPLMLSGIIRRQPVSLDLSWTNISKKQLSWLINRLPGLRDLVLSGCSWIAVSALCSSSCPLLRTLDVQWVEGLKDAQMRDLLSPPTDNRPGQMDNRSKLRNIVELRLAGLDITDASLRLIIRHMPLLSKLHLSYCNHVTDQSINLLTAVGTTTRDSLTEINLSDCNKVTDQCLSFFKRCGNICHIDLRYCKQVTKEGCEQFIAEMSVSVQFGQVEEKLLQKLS
As to the kind of experiment: Inhibition of GST-tagged human KDM2B (604 to 660 residues) expressed in Escherichia coli BL21 cells incubated for 30 mins by fluorescence polarization assay. In outline: (§1)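 Competition fluorescence polarization assay. CXXC domain protein is held at 2× its own KD. All domains are expressed and purified by the same method. Standard deviations come from three separate measurements.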
(In general: In fluorescence polarisation assays a small probe gives low polarisation when free and higher when bound to something large.)

The target of experiment [2] is T2, Lysine-specific demethylase 2A (Homo sapiens, UniProt Q9Y2K7).
T2 sequence (Q9Y2K7 whole entry): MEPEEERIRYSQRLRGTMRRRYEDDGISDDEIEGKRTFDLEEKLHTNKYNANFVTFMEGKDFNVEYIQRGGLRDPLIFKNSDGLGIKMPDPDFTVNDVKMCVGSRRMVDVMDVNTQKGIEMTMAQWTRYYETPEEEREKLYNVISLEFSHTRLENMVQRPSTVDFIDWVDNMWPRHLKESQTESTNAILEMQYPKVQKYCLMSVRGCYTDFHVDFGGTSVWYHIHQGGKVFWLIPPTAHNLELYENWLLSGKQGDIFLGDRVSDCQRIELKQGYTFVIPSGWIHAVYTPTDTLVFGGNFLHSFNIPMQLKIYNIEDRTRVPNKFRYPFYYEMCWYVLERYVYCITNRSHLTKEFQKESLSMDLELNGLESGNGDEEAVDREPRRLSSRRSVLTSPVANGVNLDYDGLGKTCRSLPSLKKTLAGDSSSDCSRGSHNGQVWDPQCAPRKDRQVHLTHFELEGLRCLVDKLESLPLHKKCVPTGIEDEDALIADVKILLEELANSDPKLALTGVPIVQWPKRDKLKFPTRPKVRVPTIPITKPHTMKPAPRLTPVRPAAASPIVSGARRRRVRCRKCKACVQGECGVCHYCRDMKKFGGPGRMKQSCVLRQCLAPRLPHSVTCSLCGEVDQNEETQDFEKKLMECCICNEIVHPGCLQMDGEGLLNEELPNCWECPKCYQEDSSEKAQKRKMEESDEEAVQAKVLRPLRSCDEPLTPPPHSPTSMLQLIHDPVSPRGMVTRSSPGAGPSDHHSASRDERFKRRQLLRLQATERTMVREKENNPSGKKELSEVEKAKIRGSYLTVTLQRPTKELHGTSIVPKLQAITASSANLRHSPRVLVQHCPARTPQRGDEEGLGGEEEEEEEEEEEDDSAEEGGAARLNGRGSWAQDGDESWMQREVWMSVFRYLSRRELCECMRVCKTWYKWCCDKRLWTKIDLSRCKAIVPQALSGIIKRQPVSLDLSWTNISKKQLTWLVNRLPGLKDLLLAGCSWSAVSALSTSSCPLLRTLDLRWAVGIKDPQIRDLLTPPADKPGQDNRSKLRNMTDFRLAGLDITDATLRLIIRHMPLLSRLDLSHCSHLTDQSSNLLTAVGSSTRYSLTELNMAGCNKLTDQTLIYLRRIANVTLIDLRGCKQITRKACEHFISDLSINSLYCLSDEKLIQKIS
Kind of experiment: Inhibition of GST-tagged human KDM2A (562 to 618 residues) expressed in Escherichia coli BL21 cells incubated for 30 mins by fluorescence polarization assay. In outline: as §1

In experiment [3] the target is T3, CXXC-type zinc finger protein 5 (Homo sapiens, UniProt Q7LFL8).
T3 sequence (Q7LFL8 whole entry): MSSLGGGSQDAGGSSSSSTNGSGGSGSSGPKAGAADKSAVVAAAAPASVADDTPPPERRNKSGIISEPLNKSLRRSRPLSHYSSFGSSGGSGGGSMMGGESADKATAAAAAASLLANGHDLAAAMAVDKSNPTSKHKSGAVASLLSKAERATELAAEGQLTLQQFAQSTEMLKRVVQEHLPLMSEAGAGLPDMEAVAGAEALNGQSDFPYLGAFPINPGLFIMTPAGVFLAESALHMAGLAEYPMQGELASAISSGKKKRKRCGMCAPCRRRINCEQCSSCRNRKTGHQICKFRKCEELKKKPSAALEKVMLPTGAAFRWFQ
As to the kind of experiment: Inhibition of GST-tagged human CXXC5 (255 to 305 residues) expressed in Escherichia coli BL21 cells incubated for 30 mins by fluorescence polarization assay. In outline:
as §1

Experiment [4] addresses Histone-lysine N-methyltransferase 2A (Homo sapiens, UniProt Q03164). As to the kind of experiment: Inhibition of GST-tagged human MLL1 (1147 to 1203 residues) expressed in Escherichia coli BL21 cells incubated for 30 mins by fluorescence polarization assay. In outline:
as §1

Chain of Histone-lysine N-methyltransferase 2A (Q03164 1-2718 limits assumed): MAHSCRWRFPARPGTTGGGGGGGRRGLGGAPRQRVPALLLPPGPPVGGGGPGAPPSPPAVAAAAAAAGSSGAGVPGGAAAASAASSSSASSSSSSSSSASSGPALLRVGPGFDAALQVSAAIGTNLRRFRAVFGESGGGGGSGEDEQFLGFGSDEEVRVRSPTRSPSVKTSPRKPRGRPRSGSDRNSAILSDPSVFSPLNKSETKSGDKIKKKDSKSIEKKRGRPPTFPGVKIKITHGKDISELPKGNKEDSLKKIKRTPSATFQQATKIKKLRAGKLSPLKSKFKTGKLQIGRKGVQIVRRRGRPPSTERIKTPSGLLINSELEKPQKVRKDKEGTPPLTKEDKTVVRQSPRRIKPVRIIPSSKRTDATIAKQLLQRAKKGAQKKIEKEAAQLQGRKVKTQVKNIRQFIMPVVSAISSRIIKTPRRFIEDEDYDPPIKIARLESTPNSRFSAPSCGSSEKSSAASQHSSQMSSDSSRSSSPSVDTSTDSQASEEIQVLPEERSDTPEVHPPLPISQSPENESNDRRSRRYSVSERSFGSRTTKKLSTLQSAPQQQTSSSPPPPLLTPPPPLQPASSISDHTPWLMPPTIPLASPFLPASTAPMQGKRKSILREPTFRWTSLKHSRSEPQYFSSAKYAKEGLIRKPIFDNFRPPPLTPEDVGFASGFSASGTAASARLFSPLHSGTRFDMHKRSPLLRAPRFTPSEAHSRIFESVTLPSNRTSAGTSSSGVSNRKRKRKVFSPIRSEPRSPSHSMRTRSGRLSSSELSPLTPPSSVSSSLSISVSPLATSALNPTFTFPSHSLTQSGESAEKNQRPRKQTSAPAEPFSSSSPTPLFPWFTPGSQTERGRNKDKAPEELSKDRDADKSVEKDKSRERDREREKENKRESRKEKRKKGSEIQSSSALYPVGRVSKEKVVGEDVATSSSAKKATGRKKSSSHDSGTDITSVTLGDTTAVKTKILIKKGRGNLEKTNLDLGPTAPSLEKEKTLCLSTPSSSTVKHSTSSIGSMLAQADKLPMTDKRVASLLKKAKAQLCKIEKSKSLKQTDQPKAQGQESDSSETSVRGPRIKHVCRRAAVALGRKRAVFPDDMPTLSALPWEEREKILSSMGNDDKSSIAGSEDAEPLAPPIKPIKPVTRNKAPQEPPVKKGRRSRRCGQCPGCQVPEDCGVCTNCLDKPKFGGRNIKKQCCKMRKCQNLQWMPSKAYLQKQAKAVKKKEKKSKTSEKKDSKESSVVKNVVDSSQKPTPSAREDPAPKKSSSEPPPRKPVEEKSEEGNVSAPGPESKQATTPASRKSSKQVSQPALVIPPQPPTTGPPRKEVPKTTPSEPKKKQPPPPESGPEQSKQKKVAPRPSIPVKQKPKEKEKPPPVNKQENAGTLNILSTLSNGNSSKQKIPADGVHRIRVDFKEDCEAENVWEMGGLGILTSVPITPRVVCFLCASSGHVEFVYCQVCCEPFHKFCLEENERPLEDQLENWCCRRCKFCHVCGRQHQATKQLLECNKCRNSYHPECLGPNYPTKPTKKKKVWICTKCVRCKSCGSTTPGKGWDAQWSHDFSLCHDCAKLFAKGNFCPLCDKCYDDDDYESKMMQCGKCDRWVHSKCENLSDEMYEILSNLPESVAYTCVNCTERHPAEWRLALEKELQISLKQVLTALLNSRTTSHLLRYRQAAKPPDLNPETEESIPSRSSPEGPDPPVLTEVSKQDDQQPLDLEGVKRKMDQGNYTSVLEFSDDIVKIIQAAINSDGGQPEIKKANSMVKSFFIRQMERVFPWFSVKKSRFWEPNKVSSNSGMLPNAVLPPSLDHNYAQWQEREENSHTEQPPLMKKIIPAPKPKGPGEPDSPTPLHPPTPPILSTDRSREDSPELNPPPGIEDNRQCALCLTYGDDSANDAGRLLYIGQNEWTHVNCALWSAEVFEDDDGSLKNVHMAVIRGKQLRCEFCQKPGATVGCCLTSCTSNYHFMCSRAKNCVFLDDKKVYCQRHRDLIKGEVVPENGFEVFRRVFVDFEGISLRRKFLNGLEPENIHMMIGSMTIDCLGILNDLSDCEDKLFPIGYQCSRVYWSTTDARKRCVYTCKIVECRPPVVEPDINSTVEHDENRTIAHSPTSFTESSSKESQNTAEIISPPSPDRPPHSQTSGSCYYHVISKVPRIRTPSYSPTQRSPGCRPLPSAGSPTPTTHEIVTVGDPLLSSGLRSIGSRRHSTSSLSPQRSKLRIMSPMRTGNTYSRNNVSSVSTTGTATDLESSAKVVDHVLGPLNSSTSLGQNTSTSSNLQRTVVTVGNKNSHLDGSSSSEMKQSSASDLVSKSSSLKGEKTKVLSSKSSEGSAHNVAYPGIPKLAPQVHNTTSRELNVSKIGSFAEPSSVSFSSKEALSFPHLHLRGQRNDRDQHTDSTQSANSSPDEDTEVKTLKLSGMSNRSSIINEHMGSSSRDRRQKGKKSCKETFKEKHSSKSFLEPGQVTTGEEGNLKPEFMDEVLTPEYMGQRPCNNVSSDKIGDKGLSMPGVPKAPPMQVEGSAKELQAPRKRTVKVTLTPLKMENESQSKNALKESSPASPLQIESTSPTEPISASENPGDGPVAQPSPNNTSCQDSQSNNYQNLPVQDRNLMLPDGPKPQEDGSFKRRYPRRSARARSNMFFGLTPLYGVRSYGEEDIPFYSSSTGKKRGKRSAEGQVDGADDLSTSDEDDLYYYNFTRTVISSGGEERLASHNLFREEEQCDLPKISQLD
Chain of Histone-lysine N-methyltransferase 2A (Q03164 2719-3969 limits assumed): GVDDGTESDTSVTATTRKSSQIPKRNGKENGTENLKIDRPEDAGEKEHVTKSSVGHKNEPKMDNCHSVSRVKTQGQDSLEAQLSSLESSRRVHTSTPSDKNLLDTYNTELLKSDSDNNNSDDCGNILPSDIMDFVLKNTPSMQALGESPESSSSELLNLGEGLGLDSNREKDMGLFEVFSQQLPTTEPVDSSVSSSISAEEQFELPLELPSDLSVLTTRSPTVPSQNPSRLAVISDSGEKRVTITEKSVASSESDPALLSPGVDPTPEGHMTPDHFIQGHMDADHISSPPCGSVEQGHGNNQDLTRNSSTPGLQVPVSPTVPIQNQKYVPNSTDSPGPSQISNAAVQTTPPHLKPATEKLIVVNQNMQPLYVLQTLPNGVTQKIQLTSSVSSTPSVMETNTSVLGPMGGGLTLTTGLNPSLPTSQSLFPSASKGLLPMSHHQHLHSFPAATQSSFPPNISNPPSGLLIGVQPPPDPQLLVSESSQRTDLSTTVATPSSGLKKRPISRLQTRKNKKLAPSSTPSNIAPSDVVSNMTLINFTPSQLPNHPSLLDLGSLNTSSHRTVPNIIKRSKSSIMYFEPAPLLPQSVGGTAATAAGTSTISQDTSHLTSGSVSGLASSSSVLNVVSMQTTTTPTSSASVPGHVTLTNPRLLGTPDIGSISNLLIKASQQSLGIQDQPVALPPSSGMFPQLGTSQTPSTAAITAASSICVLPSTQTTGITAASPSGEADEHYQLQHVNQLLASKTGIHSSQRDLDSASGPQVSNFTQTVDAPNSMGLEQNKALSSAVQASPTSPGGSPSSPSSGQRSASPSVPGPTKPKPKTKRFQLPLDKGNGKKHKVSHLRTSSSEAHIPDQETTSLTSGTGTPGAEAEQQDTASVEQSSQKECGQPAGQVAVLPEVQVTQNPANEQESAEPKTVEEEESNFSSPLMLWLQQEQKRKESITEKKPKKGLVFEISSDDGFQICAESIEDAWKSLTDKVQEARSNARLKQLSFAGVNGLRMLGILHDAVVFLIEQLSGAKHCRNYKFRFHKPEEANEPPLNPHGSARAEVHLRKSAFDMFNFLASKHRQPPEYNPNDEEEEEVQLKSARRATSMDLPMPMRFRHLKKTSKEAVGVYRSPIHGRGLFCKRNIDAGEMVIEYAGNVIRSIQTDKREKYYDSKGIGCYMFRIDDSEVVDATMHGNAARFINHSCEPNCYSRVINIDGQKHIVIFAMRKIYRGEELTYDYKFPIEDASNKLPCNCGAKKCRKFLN

As for `C=CC(=O)N1CCC(c2ccc(OCC)cc2)(c2nnn[nH]2)CC1`, the IC50 in experiment [1] turned out to be 30 µM; in experiment [2], 36 µM; in experiment [3], 131 µM; in experiment [4], 22 µM.

With `C=CC(=O)N1CCC(C(=O)O)(c2ccc(OC)cc2)CC1`, the IC50 was found to be 53 µM in experiment [1], 30 µM in experiment [2], 47 µM in experiment [3] and 43 µM in experiment [4].

Turning to `C=CC(=O)N1CCC(C(=O)O)(c2ccc(OCC)cc2)CC1`, the IC50 was determined as 3.6 µM in experiment [1], 4.2 µM in experiment [2], 16.2 µM in experiment [3] and 3.3 µM in experiment [4].

On to `C=CC(=O)N1CCC(C(=O)NS(=O)(=O)c2ccccc2)(c2ccccc2)CC1`, for which the half-inhibitory concentration (IC50) in experiment [1] came to 35 µM; in experiment [2], 30 µM; in experiment [3], 53 µM; in experiment [4] it was 46 µM.

On to `C=CC(=O)N1CCC(c2cccc(OCC)c2)(c2nnn[nH]2)CC1`, for which the IC50 in experiment [1] stood at 9.4 µM; in experiment [2], 7.4 µM; in experiment [3], 40 µM; in experiment [4], 7.7 µM.

As for `C=CC(=O)N1CCC(C(=O)O)(c2ccc(Cl)cc2)CC1`, the IC50 in experiment [1] was found to be 53 µM; in experiment [2], 33 µM; in experiment [3] it was 53 µM; in experiment [4], 41 µM.

Consider `C=CC(=O)N1CCC(c2ccccc2)(c2nnn[nH]2)CC1`, for which the 50% inhibitory concentration (IC50) came out at 8.3 µM in experiment [1], 4.4 µM in experiment [2], 28 µM in experiment [3] and 4.9 µM in experiment [4].

On to `C=CC(=O)N1CCC(C(=O)O)(c2ccccc2)CC1`, for which the IC50 stood at 6.4 µM in experiment [1], 3.9 µM in experiment [2], 4.8 µM in experiment [3] and 7.1 µM in experiment [4].

As to `C=CC(=O)N1CCC(c2ccc(OC)cc2)(c2nnn[nH]2)CC1`, the IC50 in experiment [1] is 32 µM; in experiment [2], 16.4 µM; in experiment [3] it was 56 µM; in experiment [4], 15 µM.

Broadly, the IC50 is the point on the concentration scale where inhibition reaches its midpoint.
